Results taken from ChEMBL document CHEMBL1156469 (2007).
Activity calls are given as the source filed them. No cut-off for these calls is given here.

What was measured:
Osteoblast [1] = test: Effect on histone H1 gene expression in rat primary osteoblast cells assessed as expression ratio of treated to untreated control by microarray analysis; format: functional
Summary of the method: (§1)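 Resveratrol-treated and vehicle-treated primary osteoblasts were profiled on a mouse osteogenesis-focused cDNA array (GEArray Q series) built to track gene expression during osteogenic differentiation. Each gene's signal in treated cells was expressed as a ratio to untreated control.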

Osteoblast [2] = test: Effect on bone morphogenetic protein 6 gene expression in rat primary osteoblast cells assessed as expression ratio of treated to untreated control by microarray analysis; format: functional
MG-63 = test: Increase in osteocalcin levels in human MG63 cells at 1 uM after 72 hrs by ELISA; format: functional, cell-based
Summary of the method: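 Cells treated with 1 μm for 72 h; osteocalcin or osteopontin in culture medium by sandwich ELISA, HRP-streptavidin/TMB, 450 nm; percent change versus untreated control.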

MDA-MB-231 [3] = test: Antitumor activity against human MDA-MB-231 cells xenografted in SCID mouse orthotropic model assessed as inhibition of 17beta estradiol-induced tumor formation at 10 mg/kg for 2 days; format: functional; design: scale not given: the % may be the effect or the level left
Summary of the method: (§2)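 Tumor cells were inoculated orthotopically into the mammary fat pad of 6-week-old female SCID mice. […] Tumor volume was calculated as LW2/2. Tumor formation was scored as mice with tumors per total (20 per group), and tumor weight as mean ± S.D. Groups were compared by one-way ANOVA with LSD post-hoc comparisons.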

Osteoblast [4] = test: Effect on bone morphogenetic protein 8b gene expression in rat primary osteoblast cells assessed as expression ratio of treated to untreated control by microarray analysis; format: functional
Osteoblast [5] = test: Effect on procollagen 9 alpha 1 gene expression in rat primary osteoblast cells assessed as expression ratio of treated to untreated control by microarray analysis; format: functional; summary of the method: as §1
Osteoblast [6] = test: Reversal of increase in ER.DNA complex in rat primary osteoblast cells transfected with dominant-negative mutant Src expression vector at 1 uM by RT-PCR; format: functional, cell-based
[7] = Reversal of increase in pBMP2 expression in rat primary osteoblast cells transfected with dominant-negative mutant Src expression vector at 1 uM by luciferase method; format: functional, cell-based
Osteoblast [8] = test: Effect on matrix metalloprotease 13 gene expression in rat primary osteoblast cells assessed as expression ratio of treated to untreated control by microarray analysis; format: functional; summary of the method: as §1
Osteoblast [9] = test: Effect on MAD homolog 4 gene expression in rat primary osteoblast cells assessed as expression ratio of treated to untreated control by microarray analysis; format: functional
Osteoblast [10] = test: Increase in bone morphogenetic protein 2 gene expression in rat primary osteoblast cells assessed as expression ratio of treated to untreated control by microarray analysis; format: functional
Summary of the method: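 GEArray Q series Mouse Osteogenesis cDNA array profiling osteogenic-differentiation genes in treated versus vehicle-treated primary osteoblasts.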

MC3T3-E1 [11] = test: Increase in proliferation of mouse MC3T3-E1 cells assessed as fraction of cells in S phase at 0.1 to 10 uM after 24 hr by flow cytometry; format: functional, cell-based
MDA-MB-231 [12] = test: Antitumor activity against human MDA-MB-231 cells xenografted in SCID mouse orthotropic model assessed as inhibition of 17beta estradiol-induced tumor weight at 10 mg/kg for 2 days; format: functional; design: scale not given: the % may be the effect or the level left; summary of the method: as §2
Osteoblast [13] = test: Effect on MAD homolog 6 gene expression in rat primary osteoblast cells assessed as expression ratio of treated to untreated control by microarray analysis; format: functional
Osteoblast [14] = test: Increase in BMP2 levels in rat primary osteoblast cells at 1 uM by Western blot; format: functional, cell-based; settings: TDE = time-dependent effect
Summary of the method: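 Osteoblasts treated with 1 μm for the indicated times; lysates resolved by SDS-PAGE, transferred to nitrocellulose, probed with anti-BMP-2, ECL detection.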

Osteoblast [15] = test: Effect on integrin alpha 2 gene expression in rat primary osteoblast cells assessed as expression ratio of treated to untreated control by microarray analysis; format: functional; summary of the method: as §1
MC3T3-E1 [16] = test: Inhibition of antiapoptotic activity in mouse MC3T3-E1 cells at 1 uM after 48 hrs in presence of noggin; format: functional, cell-based
[17] = Reversal of increase in BMP2 expression in mouse MC3T3-E1 cells expressing small interfering RNA for FOXA1 protein at 1 uM by Western blot; format: functional, cell-based
[18] = molecular target: Forkhead box protein O3 (Homo sapiens) (UniProt O43524); test: Enhancement of FOXO3a activity in human MDA-MB-231 cells transfected with dominant negative Akt mutant; format: cell-based
Summary of the method: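 MDA-MB-231 cells transfected with vector, constitutively active Akt or dominant negative Akt, treated ± compound; analyzed by Western blotting and BMP-2 promoter luciferase activity.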

[19] = molecular target: Alkaline phosphatase (Rattus norvegicus) (UniProt Q9JKS8); test: Inhibition of induction of ALP activity in rat primary osteoblast cells at 1 uM after 48 hrs in presence of noggin; format: cell-based
Osteoblast [20] = test: Effect on procollagen 4 alpha 1 gene expression in rat primary osteoblast cells assessed as expression ratio of treated to untreated control by microarray analysis; format: functional; summary of the method: as §1
Osteoblast [21] = test: Increase in osteocalcin mRNA levels in rat primary osteoblast cells at 1 uM after 72 hrs by RT-PCR; format: functional, cell-based
Summary of the method: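 Cells treated with 1 μm for 72 h; osteocalcin and osteopontin mRNA by RT-PCR, 30 cycles (95/52/72 °C, 1 min each), ethidium bromide–stained agarose gels; repeated at least twice from at least two cDNA preparations.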

[22] = molecular target: Proto-oncogene tyrosine-protein kinase Src (Mus musculus) (UniProt P05480); test: Reversal of increase in Src kinase phosphorylation in mouse MC3T3-E1 cells transfected with dominant-negative mutant Src expression vector at 1 uM; format: cell-based
Summary of the method: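 Src phosphorylation, ERα nuclear translocation and BMP-2 protein analysed by Western blot with ECL detection. Three independent experiments.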

Osteoblast [23] = test: Effect on epidermal growth factor gene expression in rat primary osteoblast cells assessed as expression ratio of treated to untreated control by microarray analysis; format: functional
Osteoblast [24] = test: Inhibition of TNF-alpha-induced apoptosis in rat primary osteoblast cells after 24 hrs by flow cytometry; format: functional, cell-based
Summary of the method: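 Cells washed in PBS, held 30 min in 0.5% Triton X-100/PBS/0.05% RNase A, then propidium iodide (50 μg/ml) added and kept on ice 15–30 min. Apoptosis is the hypodiploid fraction below the G0/G1 peak, by flow cytometry. Run in triplicate and repeated on three occasions.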

[25] = molecular target: RAC-alpha serine/threonine-protein kinase (Homo sapiens) (UniProt P31749); test: Reversal of induction of Akt inactivation in human MDA-MB-231 cells transfected with constitutively activated Akt mutant; format: cell-based
Osteoblast [26] = test: Effect on MAD homolog 1 gene expression in rat primary osteoblast cells assessed as expression ratio of treated to untreated control by microarray analysis; format: functional
Osteoblast [27] = test: Increase in proliferation of rat primary osteoblast cells at 0.1 to 10 uM after 24 hr by flow cytometry; format: functional, cell-based
Osteoblast [28] = test: Effect on growth differentiation factor 10 gene expression in rat primary osteoblast cells assessed as expression ratio of treated to untreated control by microarray analysis; format: functional; summary of the method: as §1
MDA-MB-231 [29] = test: Reversal of induction of FOXO3a nuclear accumulation in human MDA-MB-231 cells transfected with constitutively activated Akt mutant; format: functional, cell-based

Sequence of Forkhead box protein O3 (Homo sapiens) (O43524 whole entry): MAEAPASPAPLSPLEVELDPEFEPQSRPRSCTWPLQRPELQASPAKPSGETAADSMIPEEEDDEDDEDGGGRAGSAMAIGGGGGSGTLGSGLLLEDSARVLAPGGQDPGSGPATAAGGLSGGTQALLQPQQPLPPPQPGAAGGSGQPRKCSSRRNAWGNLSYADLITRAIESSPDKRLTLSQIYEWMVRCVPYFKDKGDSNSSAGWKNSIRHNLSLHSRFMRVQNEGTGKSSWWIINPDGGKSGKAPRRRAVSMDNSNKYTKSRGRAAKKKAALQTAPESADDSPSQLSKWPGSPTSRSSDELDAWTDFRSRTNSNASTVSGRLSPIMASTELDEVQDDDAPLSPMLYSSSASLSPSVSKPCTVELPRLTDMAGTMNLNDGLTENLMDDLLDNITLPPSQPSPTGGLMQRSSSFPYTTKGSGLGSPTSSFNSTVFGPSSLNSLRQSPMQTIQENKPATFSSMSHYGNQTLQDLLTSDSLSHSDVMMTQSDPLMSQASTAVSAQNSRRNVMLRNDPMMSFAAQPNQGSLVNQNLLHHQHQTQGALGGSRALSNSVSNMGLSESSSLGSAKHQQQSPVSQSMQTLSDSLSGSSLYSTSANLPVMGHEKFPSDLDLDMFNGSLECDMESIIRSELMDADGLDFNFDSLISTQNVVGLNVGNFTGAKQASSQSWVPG
Sequence of Alkaline phosphatase (Rattus norvegicus) (Q9JKS8 as listed by the source): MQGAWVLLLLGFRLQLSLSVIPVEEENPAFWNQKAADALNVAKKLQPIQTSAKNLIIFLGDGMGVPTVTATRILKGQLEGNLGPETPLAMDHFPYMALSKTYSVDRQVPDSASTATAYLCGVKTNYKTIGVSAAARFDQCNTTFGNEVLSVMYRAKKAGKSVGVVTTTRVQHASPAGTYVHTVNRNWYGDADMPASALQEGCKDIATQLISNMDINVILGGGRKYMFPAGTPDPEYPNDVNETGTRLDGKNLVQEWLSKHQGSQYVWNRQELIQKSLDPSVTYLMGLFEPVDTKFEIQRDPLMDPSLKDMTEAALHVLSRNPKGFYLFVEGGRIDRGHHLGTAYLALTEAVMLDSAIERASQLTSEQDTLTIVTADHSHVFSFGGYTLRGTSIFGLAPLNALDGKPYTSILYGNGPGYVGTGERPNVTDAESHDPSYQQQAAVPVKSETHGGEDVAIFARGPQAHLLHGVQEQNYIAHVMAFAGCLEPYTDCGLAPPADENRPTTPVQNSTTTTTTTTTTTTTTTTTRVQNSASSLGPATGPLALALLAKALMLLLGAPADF
Sequence of RAC-alpha serine/threonine-protein kinase (Homo sapiens) (P31749 whole entry): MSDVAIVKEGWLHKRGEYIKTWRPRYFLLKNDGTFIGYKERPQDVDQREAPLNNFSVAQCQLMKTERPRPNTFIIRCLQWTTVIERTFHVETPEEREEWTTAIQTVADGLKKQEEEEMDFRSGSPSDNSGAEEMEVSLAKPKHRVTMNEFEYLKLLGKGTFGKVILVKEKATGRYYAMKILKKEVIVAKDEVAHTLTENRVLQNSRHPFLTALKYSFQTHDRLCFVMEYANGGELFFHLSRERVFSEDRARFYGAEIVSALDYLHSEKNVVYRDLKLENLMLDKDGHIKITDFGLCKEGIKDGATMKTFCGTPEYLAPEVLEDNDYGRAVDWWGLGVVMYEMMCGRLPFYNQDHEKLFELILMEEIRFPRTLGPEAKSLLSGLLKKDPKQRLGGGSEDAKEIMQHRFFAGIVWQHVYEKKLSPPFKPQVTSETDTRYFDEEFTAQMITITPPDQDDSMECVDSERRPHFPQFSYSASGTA
Sequence of Proto-oncogene tyrosine-protein kinase Src (Mus musculus) (P05480 2-535 limits assumed): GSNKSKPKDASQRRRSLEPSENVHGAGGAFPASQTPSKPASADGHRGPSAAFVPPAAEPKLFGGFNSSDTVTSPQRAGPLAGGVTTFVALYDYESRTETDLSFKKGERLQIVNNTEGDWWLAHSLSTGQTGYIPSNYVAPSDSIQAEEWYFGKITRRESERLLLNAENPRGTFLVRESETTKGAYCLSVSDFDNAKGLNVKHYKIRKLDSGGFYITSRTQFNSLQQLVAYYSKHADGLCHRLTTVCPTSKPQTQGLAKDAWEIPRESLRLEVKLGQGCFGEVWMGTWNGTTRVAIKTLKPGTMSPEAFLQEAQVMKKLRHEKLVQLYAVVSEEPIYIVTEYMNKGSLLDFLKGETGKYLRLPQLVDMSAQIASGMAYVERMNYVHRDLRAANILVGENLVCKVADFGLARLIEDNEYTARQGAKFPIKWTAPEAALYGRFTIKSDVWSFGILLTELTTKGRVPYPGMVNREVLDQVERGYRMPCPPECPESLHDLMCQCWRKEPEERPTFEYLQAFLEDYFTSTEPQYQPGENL

SMILES: Oc1ccc(/C=C/c2cc(O)cc(O)c2)cc1 [RESVERATROL]
- Ratio (Osteoblast [1]): 0.44
- Ratio (Osteoblast [2]): 3.38
- Activity (MG-63): Active
- Activity (MDA-MB-231 [3]): 85%
- Ratio (Osteoblast [4]): 1.82
- Ratio (Osteoblast [5]): 3.99
- Activity (Osteoblast [6]): Active
- Activity [7]: Active
- Ratio (Osteoblast [8]): 0.64
- Ratio (Osteoblast [9]): 2.63
- Ratio (Osteoblast [10]): 12.75
- Activity (MC3T3-E1 [11]): Active
- Activity (MDA-MB-231 [12]): 43.6%
- Ratio (Osteoblast [13]): 0.38
- Activity (Osteoblast [14]): tde
- Ratio (Osteoblast [15]): 2.24
- Activity (MC3T3-E1 [16]): Active
- Activity [17]: Active
- Activity [18]: Active
- Activity [19]: Active
- Ratio (Osteoblast [20]): 8.15
- Activity (Osteoblast [21]): Active
- Activity [22]: Active
- Ratio (Osteoblast [23]): 0.55
- Activity (Osteoblast [24]): Active
- Activity [25]: Active
- Ratio (Osteoblast [26]): 3.24
- Activity (Osteoblast [27]): Active
- Ratio (Osteoblast [28]): 0.93
- Activity (MDA-MB-231 [29]): Active
